According to article PMC3159820 (Journal of immunology (Baltimore, Md. : 1950), 2011):

Test system: T cell hybridoma HH8
Assay: Activation of T cell hybridoma HH8 by PT-gluten
Assay type: cell-based, mouse
Conditions: HH8 and DB4, in words
Method in brief: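 Irradiated (8,000 rads) T2DM cells (100,000) retrovirally expressing DQ2 WT or mutant co-cultured 16-24 h with HH8 hybridoma (100,000) and titrated PT-gluten (0.06-3 μg/μl); supernatant IL-2 by mouse IL-2 ELISA. PT-gluten: gluten digested with pepsin (pH 2.0), then trypsin/chymotrypsin (pH 6), 37°C; heat-inactivated; dialysed high-molecular-weight fraction deamidated with guinea pig transglutaminase (100 ug/ml, 1mM CaCl2, 37°C, 2h).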

Sequence | effect of DM on presentation of the epitope
PQPELPYPQPQL [α-II-gliadin 62-70] | DM-suppressed epitope
QLQPFPQPELPYPQPQS [α-gliadin 57-73 Q65E] | suppressed by DM in endocytic compartments
